Tests used:
Hop = Hop (Homo sapiens, UniProt P31948); assay: FP binding of C-terminal Hsp70/90 tracers to Hop
Method in brief: (§1)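 Full-length human protein, made in E. coli BL21(DE3) and Ni-NTA purified (DnaJC7 kept its His-tag; Hop and FKBP52 were TEV-cleaved and gel-filtered). Twofold dilutions (0–125 μM final) with 20 nM N-terminal 5-Fam-aminohexanoyl C-terminal Hsp70/90 peptide in 50 mM HEPES, 75 mM NaCl, 0.001% Triton X-100, pH 7.4. 30 min at RT, dark. FP (ex 485/em 530 nm) isotherms. ≥2 runs in triplicate, mean ± SEM.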

CHIP = molecular target: T1, CHIP (Homo sapiens, UniProt Q9UNE7); assay: FP binding of C-terminal Hsp70/90 tracers to CHIP; conditions: pH 7.4, full-length CHIP
T1 sequence (Q9UNE7 1-303): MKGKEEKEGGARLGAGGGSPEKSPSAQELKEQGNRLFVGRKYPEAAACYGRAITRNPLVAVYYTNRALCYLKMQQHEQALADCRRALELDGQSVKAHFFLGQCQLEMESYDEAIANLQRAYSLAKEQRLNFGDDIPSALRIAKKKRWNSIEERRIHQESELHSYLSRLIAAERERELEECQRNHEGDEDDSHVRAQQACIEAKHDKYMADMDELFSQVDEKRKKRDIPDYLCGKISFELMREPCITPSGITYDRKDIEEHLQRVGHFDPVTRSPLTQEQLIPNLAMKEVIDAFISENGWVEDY

FKBP52 = molecular target: T2, FKBP52 (Homo sapiens, UniProt Q02790); assay: FP binding of C-terminal Hsp70/90 tracers to FKBP52; conditions: pH 7.4, full-length FKBP52
T2 sequence (Q02790 1-459): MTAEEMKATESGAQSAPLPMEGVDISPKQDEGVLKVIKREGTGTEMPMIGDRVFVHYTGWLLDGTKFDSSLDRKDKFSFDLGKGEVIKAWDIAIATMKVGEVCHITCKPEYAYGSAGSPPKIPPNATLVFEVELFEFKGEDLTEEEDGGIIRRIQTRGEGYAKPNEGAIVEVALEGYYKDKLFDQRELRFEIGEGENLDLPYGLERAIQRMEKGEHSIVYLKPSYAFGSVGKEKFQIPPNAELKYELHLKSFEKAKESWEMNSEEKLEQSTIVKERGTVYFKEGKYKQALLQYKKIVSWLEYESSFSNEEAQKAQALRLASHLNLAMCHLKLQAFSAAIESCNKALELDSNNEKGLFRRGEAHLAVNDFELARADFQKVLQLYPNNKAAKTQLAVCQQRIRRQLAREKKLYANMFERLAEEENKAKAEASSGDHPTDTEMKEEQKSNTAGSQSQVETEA
Method in brief: as §1

DnaJC7 = molecular target: T3, DnaJC7 (Homo sapiens, UniProt Q99615); assay: FP binding of C-terminal Hsp70/90 tracers to DnaJC7; conditions: pH 7.4, full-length DnaJC7
T3 sequence (Q99615 1-494): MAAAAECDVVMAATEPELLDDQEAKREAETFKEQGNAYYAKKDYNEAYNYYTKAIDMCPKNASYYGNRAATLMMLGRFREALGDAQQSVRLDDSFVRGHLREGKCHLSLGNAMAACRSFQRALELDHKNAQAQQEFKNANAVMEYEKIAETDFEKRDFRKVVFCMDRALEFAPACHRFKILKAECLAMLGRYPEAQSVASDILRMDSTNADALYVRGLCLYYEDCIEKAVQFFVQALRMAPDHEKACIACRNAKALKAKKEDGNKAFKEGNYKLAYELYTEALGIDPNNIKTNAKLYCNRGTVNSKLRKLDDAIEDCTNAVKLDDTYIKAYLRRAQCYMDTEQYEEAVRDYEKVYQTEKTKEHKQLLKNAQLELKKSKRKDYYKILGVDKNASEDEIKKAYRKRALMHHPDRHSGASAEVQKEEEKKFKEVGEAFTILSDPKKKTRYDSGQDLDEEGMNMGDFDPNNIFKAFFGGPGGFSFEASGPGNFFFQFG
Method in brief: as §1

FKBP51 = molecular target: T4, FKBP51 (Homo sapiens, UniProt Q13451); assay: FP binding of C-terminal Hsp70/90 tracers to FKBP51; conditions: pH 7.4, full-length FKBP51
T4 sequence (Q13451 1-457): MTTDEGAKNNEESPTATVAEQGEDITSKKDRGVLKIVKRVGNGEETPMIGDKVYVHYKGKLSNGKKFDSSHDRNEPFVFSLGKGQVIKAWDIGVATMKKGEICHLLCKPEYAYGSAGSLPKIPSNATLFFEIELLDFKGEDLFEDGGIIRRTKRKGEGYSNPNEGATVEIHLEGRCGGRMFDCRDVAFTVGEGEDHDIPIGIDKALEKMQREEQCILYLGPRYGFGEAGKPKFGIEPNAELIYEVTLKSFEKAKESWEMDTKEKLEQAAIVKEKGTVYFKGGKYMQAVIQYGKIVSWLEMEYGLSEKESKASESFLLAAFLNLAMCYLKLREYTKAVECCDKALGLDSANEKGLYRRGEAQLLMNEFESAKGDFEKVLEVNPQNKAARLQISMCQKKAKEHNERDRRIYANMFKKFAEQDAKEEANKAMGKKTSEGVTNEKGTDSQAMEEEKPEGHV

Hop, sequence (P31948 whole entry): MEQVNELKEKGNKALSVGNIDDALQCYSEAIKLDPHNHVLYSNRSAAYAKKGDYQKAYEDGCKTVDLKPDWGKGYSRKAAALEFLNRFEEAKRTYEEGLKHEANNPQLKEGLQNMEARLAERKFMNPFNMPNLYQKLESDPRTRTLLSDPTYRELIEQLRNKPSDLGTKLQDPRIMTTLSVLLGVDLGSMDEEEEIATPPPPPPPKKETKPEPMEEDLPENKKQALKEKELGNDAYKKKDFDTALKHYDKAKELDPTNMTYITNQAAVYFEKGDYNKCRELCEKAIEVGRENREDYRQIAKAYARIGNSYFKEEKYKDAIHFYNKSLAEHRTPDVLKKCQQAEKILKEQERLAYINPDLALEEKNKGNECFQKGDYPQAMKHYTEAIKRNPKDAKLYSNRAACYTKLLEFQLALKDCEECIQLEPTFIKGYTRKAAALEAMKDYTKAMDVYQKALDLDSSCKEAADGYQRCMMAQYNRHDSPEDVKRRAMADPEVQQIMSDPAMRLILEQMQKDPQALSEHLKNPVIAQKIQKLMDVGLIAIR

| enhanced binding versus wt tracer (Hop; pH 7.4, pseudophosphorylated tracer) | decrease in affinity versus wt tracer (CHIP) | binding to FKBP52 (in words) (FKBP52) | binding to DnaJC7 (in words) (DnaJC7) | binding to FKBP51 (in words) (FKBP51) | binding to Hop (in words) (Hop; pH 7.4, full-length Hop) | binding to CHIP (in words) (CHIP) | Substance |
| --- | --- | --- | --- | --- | --- | --- | --- |
| ~ 2 fold | more than 8 fold | unaffected | unaffected | unaffected |  |  | Fam-DDTERMEEVD |
|  |  | no affinity | no affinity | no affinity | no affinity | no affinity | Fam-DVEEM |

From article PMC4714923 (Biochemistry, 2015)
